Assay [1] has as its target T1, 5-hydroxytryptamine receptor 2C (Homo sapiens, UniProt P28335).
T1 sequence (P28335 whole entry): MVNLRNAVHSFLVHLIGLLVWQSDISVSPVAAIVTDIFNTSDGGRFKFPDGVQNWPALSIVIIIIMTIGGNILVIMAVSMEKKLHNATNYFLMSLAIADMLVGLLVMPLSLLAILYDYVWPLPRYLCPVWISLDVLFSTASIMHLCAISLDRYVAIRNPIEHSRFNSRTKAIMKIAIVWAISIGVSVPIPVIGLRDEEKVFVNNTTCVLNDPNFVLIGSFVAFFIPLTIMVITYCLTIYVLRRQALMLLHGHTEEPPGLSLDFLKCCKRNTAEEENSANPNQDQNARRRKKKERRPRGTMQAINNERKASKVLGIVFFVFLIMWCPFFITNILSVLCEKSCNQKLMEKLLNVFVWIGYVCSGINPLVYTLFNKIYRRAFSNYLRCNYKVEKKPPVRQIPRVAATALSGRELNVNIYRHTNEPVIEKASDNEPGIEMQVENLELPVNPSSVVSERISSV
Put plainly: Binding affinity using [125I]DOI as radioligand with membranes isolated from a CHO-k cell line expressing the human 5-hydroxytryptamine 2C receptor. In outline: (§1)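 Competition binding used human 5-HT2C CHO membranes. [125I]DOI labelled agonist sites and [3H]mesulergine labelled antagonist sites. IC50 came from nine-point concentration curves, each point in triplicate. Ki was calculated by Cheng-Prusoff: Ki = IC50/(1 + [radioligand]/Kd).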

Assay [2] concerns the target T1, 5-hydroxytryptamine receptor 2C. Briefly: Binding affinity using [3H]mesulergine as radioligand with receptor membranes isolated from a CHO-k cell line expressing the human 5-hydroxytryptamine 2C receptor. In short, it runs like this: as §1
The target is the same in assay [3]. Put plainly: Agonistic activity for 5-HT2c (5-HT2C) by measuring [3H]inositol monophosphate fromation in CHO cells in which the human 5-HT2C receptor subtype was stably expressed. The class given is functional, cell-based. In short, it runs like this:
(§2)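 CHO cells stably expressing human 5-HT2C were labelled overnight with myo-[3H]inositol, washed, and preincubated 30 min in medium containing LiCl. Agonist was then added at 10^-10 to 10^-5 M for 30 min. [3H]IP was counted by liquid scintillation and expressed as % of the maximal 5-HT response. EC50 came from six-point curves in duplicate, fitted by a three-parameter logistic; Emax is relative to maximal 5-HT.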

Assay [4] can be described thus: Emax values indicate relative efficacy compared to a maximally effective 5-HT2c (5-HT) concentration. It is filed as functional. In short, it runs like this:
as §2

Assay [5] addresses T2, 5-hydroxytryptamine receptor 2C (Homo sapiens) (UniProt P28335).
T2 sequence (whole entry): T1 sequence (P28335 whole entry)
Briefly: Inhibitory activity using [3H]mesulergine as radioligand with receptor membranes isolated from a CHO-k cell line expressing the human 5-hydroxytryptamine 2C receptor at a concentration of 1 uM. The class given is cell-free.

The test system of assay [6] is Rattus norvegicus. Put plainly: Concentration required to decrease food intake in Sprague-Dawley rats when compound administered intraperitoneally. The class given is functional. To be noted: ip. In outline:
(§3)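 Male Sprague-Dawley rats were fasted 24 h, then given vehicle or test dose, ip or po. Powdered chow was returned and 2 h food intake was recorded. Each animal was fasted twice weekly (Monday, Thursday) and tested the following day. Groups were compared by one-way ANOVA with post hoc t-tests, and ED50 was calculated.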

Assay [7] deals with Rattus norvegicus. Briefly: Concentration required to decrease food intake in Sprague-Dawley rats when compound administered orally. It is filed as functional. As to conditions: po. In outline: as §3

For the compound `FC(F)(F)c1cc2c(cc1Cl)N1CCNC[C@@H]1CN2`, the Ki came to 17 nM in assay [1] and 92 nM in assay [2]. In assay [3], this compound registered a 50% effective concentration (EC50) of 19 nM. Moreover, in assay [4], the Emax was 76%.
Regarding `O=C1Nc2cc(Cl)c(Cl)cc2N2CCNCC12` (centres undefined), the figures for the Ki in assay [1] and in assay [2] were 4 nM and 58 nM, respectively. In assay [4], this compound came in with an Emax of 110%.
Regarding `Clc1cc2c(cc1Cl)N1CCNC[C@H]1CN2`, the Ki in assay [1] is 8 nM; in assay [2] it was 61 nM. The compound further had an EC50 in assay [3] of 45 nM. In assay [4], the Emax stood at 82%.
As for `O=C(c1ccccc1)c1ccc2c(c1)NC(=O)C1CNCCN21` (centres undefined), the Ki came to 2150 nM in assay [1] and 9200 nM in assay [2].
Compound `O=C1Nc2cc(C(F)(F)F)c(Cl)cc2N2CCNC[C@@H]12` yielded a Ki in assay [2] of 3600 nM. In assay [4], this compound showed an Emax of 85%.
In turn, `O=C1Nc2ccc(O)cc2N2CCNCC12` (centres undefined) came in with an inhibition in assay [5] of 24%.
Same read-out and setting: the same measure for `O=C1Nc2c(Cl)cccc2N2CCNCC12` (centres undefined): 15%.
On to `O=C1Nc2cc(C(F)(F)F)c(Cl)cc2N2CCNC[C@H]12`, for which the affinity in assay [2], expressed as Ki, was 160 nM. In assay [4], the Emax stood at 97%.
Turning to `CN1C(=O)C2CNCCN2c2ccccc21` (centres undefined), in assay [5], the inhibition amounted to 9%.
Turning to `O=C1Nc2ccccc2N2CCNC[C@@H]12`, the inhibition in assay [5] turned out to be 10%.
Compound `COC(=O)c1ccc2c(c1)NC(=O)C1CNCCN21` (centres undefined) returned an inhibition in assay [5] of 1%.
The same measure, in the same setting: the same measure for `O=C1Nc2ccccc2N2CCNC[C@H]12`: 47%.
For `O=C1Nc2ccc(Cl)cc2N2CCNC[C@H]12`, the Ki in assay [1] stood at 34 nM; in assay [2], 238 nM. Moreover, a half-maximal effect in assay [3] (EC50) was put at 86 nM. For the same compound, the Emax in assay [4] came out at 95%.
Turning to `O=C1Nc2ccccc2N2CCNCC12` (centres undefined), the inhibition in assay [5] stood at 25%.
The compound `O=C1Nc2c(Cl)cc(Cl)cc2N2CCNCC12` (centres undefined) came in with a Ki in assay [2] of 368 nM.
`O=C1Nc2cc(Cl)c(Cl)cc2N2CCNC[C@@H]12`: the Ki in assay [2] turned out to be 285 nM. In addition, the Emax in assay [4] amounted to 88%.
`O=C1Nc2cccc(Cl)c2N2CCNCC12` (centres undefined) had an inhibition in assay [5] of 8%.
The same measure, in the same setting: the same measure for `O=C1Nc2cc(NC(=O)C(F)(F)F)ccc2N2CCNCC12` (centres undefined): 21%.
Take `O=C1Nc2cc(C(F)(F)F)c(Cl)cc2N2CCNCC12` (centres undefined): the Ki in assay [1] was 9 nM; in assay [2], 84 nM. Also, the EC50 in assay [3] was found to be 136 nM. In assay [4], this compound showed an Emax of 108%.
As for `Nc1ccc2c(c1)NC(=O)C1CNCCN21` (centres undefined), the inhibition in assay [5] stood at 0%.
On to `O=C1Nc2cc(F)ccc2N2CCNCC12` (centres undefined), for which the inhibition in assay [5] worked out at 7%.
Take `O=C1Nc2cc(F)c(F)cc2N2CCNCC12` (centres undefined): the Ki in assay [2] turned out to be 1800 nM.
`O=C1Nc2ccc(Cl)c(Cl)c2N2CCNCC12` (centres undefined): the Ki in assay [1] turned out to be 1000 nM; in assay [2], 1700 nM.
With `O=C1Nc2cc(Cl)c(Cl)cc2N2CCNC[C@H]12`, the Ki stood at 3 nM in assay [1] and 32 nM in assay [2]. The median effective dose (ED50) in assay [6] was found to be 2 mg/kg; in assay [7], 10 mg/kg. In assay [4], the Emax was found to be 112%.
In turn, `c1ccc2c(c1)NCC1CNCCN21` (centres undefined) gave an inhibition in assay [5] of 22%.
In assay [5], `NC(=O)c1ccc2c(c1)NC(=O)C1CNCCN21` (centres undefined) returned an inhibition of 5%.
As for `COc1ccc2c(c1)N1CCNCC1C(=O)N2` (centres undefined), in assay [5], the inhibition was 36%.
In assay [2], `Clc1cc2c(cc1Cl)N1CCNCC1CN2` (centres undefined) displayed a Ki of 18 nM. In assay [3], this compound returned an EC50 of 7.6 nM. The Emax in assay [4] was determined as 96%.
With `O=C1Nc2ccc(F)cc2N2CCNCC12` (centres undefined), in assay [5], the inhibition came out at 26%.
On the same count and under the same terms, the same measure for `O=C1Nc2c(F)cccc2N2CCNCC12` (centres undefined): 48%; for `CCCCN(CCCC)c1ccc2c(c1)NC(=O)C1CNCCN21` (centres undefined): 7%.
On the same count and under the same terms, the same measure for `O=C1Nc2cc(C(F)(F)F)ccc2N2CCNCC12` (centres undefined): 46%.
Same read-out and setting: the same measure for `O=C1Nc2ccc(Cl)cc2N2CCNCC12` (centres undefined): 67%.
In the case of `Clc1cc2c(cc1Cl)N1CCNC[C@@H]1CN2`, the values for the Ki in assay [1] and in assay [2] were 7 nM and 88 nM, respectively. The compound also showed an EC50 in assay [3] of 49 nM. In assay [4], this compound yielded an Emax of 107%.
`O=C1Nc2cc(Cl)ccc2N2CCNCC12` (centres undefined) came in with an inhibition in assay [5] of 33%.
Same read-out and setting: the same measure for `Cc1ccc2c(c1)N1CCNCC1C(=O)N2` (centres undefined): 0%.

(Values after ChEMBL document CHEMBL1133296, “Synthesis and 5-hydroxytryptamine (5-HT) activity of 2,3,4,4a-tetrahydro-1H-pyrazino[1,2-a]quinoxalin-5-(6H)ones and 2,3,4,4a,5,6-hexahydro-1H-pyrazino[1,2-a]quinoxalines” (Bioorg Med Chem Lett, 2000).)
